Test results reported in PMC9233141 (ChemMedChem, 2022).
Each block holds one compound with its values, some of them ahead of it.

Assays:
PKN3 [1] = molecular target: T1, PKN3 (Homo sapiens, UniProt Q6P5Z2); experiment: split-luciferase binding assay
GAK [2] = experiment: GAK NanoBRET; type: cell-based; settings: NanoBRET GAK vs PKN3
GAK [3] = settings: read-out: GAK activity in cells IC50; GAK NanoBRET; cited from earlier work
PKN3 [4] = molecular target: T1, PKN3; experiment: PKN3 NanoBRET in-cell target engagement; type: cell-based
How it was run: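 Full-length PKN3 with N-terminal NanoLuc (Gly-Ser-Ser-Gly linker) transiently expressed in HEK-293 cells for 20-30 hr at 37°C/5% CO2. Cells in Opti-MEM at 2 x 10^4/well are equilibrated 2 h with tracer K-5 (1000 nM final) and test compound. NanoBRET substrate and extracellular NanoLuc inhibitor are added, and donor/acceptor luminescence is read. IC50 comes from a variable-slope fit, normalised to controls when needed.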

GAK [5] = experiment: GAK FRET binding; settings: compared to 14
[6] = test system: kinases in lysates of SUM159 cells; experiment: MIB-MS kinome profiling; type: binding; settings: 1 μM; for kinases on which activity was detected: threshold 5-fold change
ACVR1 = settings: read-out: ACVR1 Kd; DiscoverX profiling; cited from earlier work
NLK = settings: read-out: Kd NLK; DiscoverX KinomeSCAN, prior annotation of PKIS2; cited from earlier work
human kinome = settings: at 1 μM, across the human kinome; cited from earlier work
[7] = PKN3 IC50, SLCA assay (n=2), 8-point dose response

T1 sequence (Q6P5Z2 whole entry): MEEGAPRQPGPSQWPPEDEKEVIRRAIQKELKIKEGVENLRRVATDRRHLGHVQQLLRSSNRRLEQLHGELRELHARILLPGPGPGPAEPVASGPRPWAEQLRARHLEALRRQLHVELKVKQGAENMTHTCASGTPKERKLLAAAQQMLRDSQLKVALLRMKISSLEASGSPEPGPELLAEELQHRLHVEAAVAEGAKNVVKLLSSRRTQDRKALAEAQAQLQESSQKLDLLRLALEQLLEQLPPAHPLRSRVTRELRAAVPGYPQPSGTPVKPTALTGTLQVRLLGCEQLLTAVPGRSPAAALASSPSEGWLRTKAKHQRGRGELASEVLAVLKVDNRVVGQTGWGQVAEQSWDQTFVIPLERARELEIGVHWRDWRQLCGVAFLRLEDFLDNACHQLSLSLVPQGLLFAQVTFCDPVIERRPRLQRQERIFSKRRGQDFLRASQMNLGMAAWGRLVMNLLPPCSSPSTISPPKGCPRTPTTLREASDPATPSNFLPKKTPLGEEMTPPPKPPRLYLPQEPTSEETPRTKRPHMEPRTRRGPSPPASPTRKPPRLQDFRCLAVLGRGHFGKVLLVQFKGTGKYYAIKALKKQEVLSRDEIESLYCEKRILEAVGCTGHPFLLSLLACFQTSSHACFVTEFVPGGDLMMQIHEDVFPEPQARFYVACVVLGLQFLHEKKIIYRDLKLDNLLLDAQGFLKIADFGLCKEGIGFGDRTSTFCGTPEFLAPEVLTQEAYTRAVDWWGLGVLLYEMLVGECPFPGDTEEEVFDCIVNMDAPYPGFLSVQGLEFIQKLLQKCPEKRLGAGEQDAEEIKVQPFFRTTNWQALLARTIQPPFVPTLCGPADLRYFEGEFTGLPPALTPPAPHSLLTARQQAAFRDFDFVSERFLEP

IC50 (PKN3 [1]; [7]): 5900 nM | PKN3 binding, in words (PKN3 [1]; SLCA assay): moderate activity
SMILES: CS(=O)(=O)CCNCc1ccc(-c2ccc3ncnc(Nc4ccc(OCc5cccc(F)c5)c(Cl)c4)c3c2)o1 [Lapatinib]

IC50 (PKN3 [1]; [7]): 540 nM
SMILES: COc1cc2c(Nc3ccc(Br)cc3F)ncnc2cc1OCC1CCN(C)CC1 [Vandetanib]

IC50 (PKN3 [1]; [7]): 44000 nM
SMILES: CNC(=O)CN1CCC(Oc2cc3c(Nc4cccc(Cl)c4F)ncnc3cc2OC)CC1 [Sapitinib]

IC50 (PKN3 [1]; [7]): 240 nM
SMILES: COc1cc2c(Nc3ccc(Cl)c(Cl)c3F)ncnc2cc1OC[C@@H]1C[C@@H]2CN(C)C[C@@H]2C1 [Tesevatinib]

IC50 (PKN3 [4]): 1300 nM | drop off in activity from cell free SLCA assay to NanoBRET (PKN3 [4]; PKN3): ~100 fold | decrease in GAK activity (GAK [5]): 3 fold
SMILES: COc1cc(Nc2ccnc3cc(I)ccc23)cc(OC)c1OC [Compound 16, 7-iodo-N-(3,4,5-trimethoxyphenyl)quinolin-4-amine]
more potent on GAK than PKN3 in cells (GAK [2]): 17 fold | IC50 (GAK [3]): 74 nM | kinome profile [6]: narrow spectrum | kinases on which activity was detected [6]: PKN3, NLK, GAK, AVCR1 and RIPK2

SMILES: COc1cc(Nc2ccnc3ccc(C(F)(F)F)cc23)cc(OC)c1OC [Compound 2]
Kd (ACVR1): 220 nM | Kd (NLK): < 1000 nM | kinome profile [6]: narrow spectrum | kinases on which activity was detected [6]: GAK and RIPK2

IC50 (PKN3 [1]; [7]): 42000 nM
SMILES: COc1cc2nccc(Oc3ccc(NC(=O)C4(C(=O)Nc5ccc(F)cc5)CC4)cc3)c2cc1OC [Cabozantinib]

IC50 (PKN3 [1]; PKN3 IC50, SLCA assay): 9 nM
SMILES: COc1cc(Nc2ccnc3cc(-c4ccncc4)ccc23)cc(OC)c1OC [Compound 3]
number of kinases inhibited >90% (human kinome): > 18 kinases
